Screening data: PubChem, several laboratories
This is one part of a sample in which hits are shown more often than they occur.
UPR XBP1 act: activators of adaptive arm of unfolded protein response (XBP1) | CHO-XBP1 luciferase reporter, IRE1-XBP1 UPR activation, luminescence; percent of tunicamycin response, DMSO as zero | activation, % at 20 µM | 0.33% of 330,000 active | AID 463104;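 active = versus positive control, 20 µM dose yields 30% or more activation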;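 note: 100% = tunicamycin at 10 µg/mL and 0% = DMSO only wells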
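assay system = CHO-XBP1 luciferase reporter cells | amount = 1000 cells/well | buffer or medium = F12 plus 10% FBS | compound dosing = single point, 20 µM final compound, 1% DMSO | incubation = 16-18 h cell attachment at 37 °C, then 6 h compound exposure | detection = Steady-Glo luminescence read | controls = tunicamycin 10 µg/mL and vehicle-only wells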
UPR CHOP act: activators of apoptotic arm of unfolded protein response (CHOP) | CHO-CHOP luciferase reporter, UPR activation, luminescence; percent of tunicamycin response over DMSO baseline | activation, % at 10 µM | 0.34% of 330,000 active | AID 449763;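 active = at 10 µM dose, activation of 40% or more, normalized to positive control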;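 note: 100% = tunicamycin at 10 µg/mL and 0% = DMSO alone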
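Evaluation: % reporter activation, DMSO baseline versus tunicamycin full activation; System: CHO-CHOP luciferase reporter cell line; Input: 500 cells/well; Incubation: 6 h compound treatment, 37 °C; Measured by: Steady-Glo luciferase luminescence; Dosing: one dose, 10 µM in 0.5% DMSO; Buffer or medium: F12 medium, 10% FBS; Benchmarks: positive tunicamycin 10 µg/mL, negative DMSO alone.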
A1 inh: inhibitors of the anti-apoptotic protein A1, read as caspase activation. MEF A1-2A-BIM cells, Caspase-Glo 3/7 luminescence, 3 h; percent of clofoctol response, vehicle zero. AID 2462. 0.066% of 330,000 active. caspase activation, % (no concentration beside the values);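 active = over half of replicate activation scores above 10%, or exactly half above 10 with the replicate mean above 10; inconclusive = replicate mean below 10 yet half the replicates above 10; inactive = over half of replicates below 10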
CHOP inh: inhibitors of CHOP induction in ER stress response; CHO-K1 CHOP-promoter luciferase, tunicamycin-induced, 15-18 h; inhibition, % at 10 µM; 3.8% of 220,000 active; AID 2732;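 active = compounds that reduced the stress-induced luciferase reporter signal by more than about 70% of percent inhibition, limit read from the data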;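 note: 0% = tunicamycin plus vehicle and 100% = wells without tunicamycin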
CHOP inh conf: confirmation of CHOP induction inhibitors | shares compounds with CHOP inh | CHO-CHOP promoter luciferase reporter, tunicamycin-induced, luminescence | inhibition, % at 10 µM | 45% of 2,100 active | AID 504437;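 active = mean of three repeat readings of reporter signal inhibition above a set limit, cut at about 70% in these data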;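 note: 0% = tunicamycin plus vehicle and 100% = wells lacking tunicamycin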
Active calls of the source: *; ? = inconclusive; . = no result shown.

SMILES	UPR XBP1 act	UPR CHOP act	A1 inh	CHOP inh	CHOP inh conf
CC(NC(=O)CN(c1ccc(Br)cc1)S(C)(=O)=O)c1ccccc1 (configuration not stated)	-5	-2	-1	.	.
COc1cccc(OCC(O)CN2CCN(c3ccc(F)cc3)CC2)c1 (configuration not stated)	-1	-1	-1	.	.
Cc1ccc(NC(=O)c2ccc(Nc3c([N+](=O)[O-])cc([N+](=O)[O-])cc3[N+](=O)[O-])cc2)cc1	-5	-6	2	104*	108*
Cc1ccc(Sc2nnc(-c3ccccc3)cc2C#N)cc1	10	1	-1	52	.
Cc1ccc(S(=O)(=O)/N=C2/C=C(Sc3ncn[nH]3)C(=O)c3ccccc32)c(C)c1	.	.	0	109*	-8
Cc1cc(NC(=O)CSc2nc3cc4c(cc3c(=O)n2CCc2ccccc2)OCO4)no1	4	4	2	99*	101*
CCN(CC)CCCNC(=O)c1[nH]c2ccccc2c1Sc1ccc(Cl)cc1	1	0	0	.	.
O=c1c2ccccc2sn1-c1ccccc1	-2	9	-8	108*	20
CCn1c(=N)c(S(=O)(=O)c2ccccc2)cc2c(=O)n3ccccc3nc21	4	-2	1	10	.
CNc1ccc(/C=C2\COc3ccccc3C2=O)cc1[N+](=O)[O-]	4	4	0	-56	.
CCSCCc1nnc(NC(=O)Nc2cccc(C(F)(F)F)c2)s1	11	7	0	96*	99*
Cc1cc2c(cc1C)CSC(c1ccccc1O)SC2	7	2	-1	108*	111*
COc1cccc(N2CCN(c3ccc(S(=O)(=O)N4CCN(C)CC4)cc3[N+](=O)[O-])CC2)c1	-3	-2	-1	.	.
Cc1ccc(NC(=O)c2c(C(=O)Nc3ccccc3)sc3nc(C)cc(=O)n23)cc1	3	0	0	39	.
NNC(=O)c1cccc(COc2ccc(Br)cc2)c1	-3	-1	-1	10	.
Cc1ccc(Cn2c(-c3nonc3N)nc3ccccc32)cc1	0	-1	0	105*	19
CC(=O)c1cccc(NC(=S)NC(=O)c2cccc(C)c2)c1	.	.	-1	29	.
COc1cccc(C(=O)C2CCCN(C(=O)c3ccccc3Cl)C2)c1 (configuration not stated)	2	1	0	.	.
CCOc1cc(S(=O)(=O)Nc2ccccc2CC)ccc1Cl	0	-1	0	102*	77*
CCOC(=O)c1c(N)sn(-c2ccccc2C)c1=S	1	-2	0	33	.
COc1ccc(C(C(=O)NC2CCCCC2)N(C(=O)CCl)c2ccc(Cl)cc2)cc1 (configuration not stated)	-4	1	0	107*	27
CCn1c2c(c3cc(C(=O)O)ccc31)CCCC2=O	-1	-1	-1	4	.
Cc1ccc(S(=O)(=O)N(C)/C(=N/S(=O)(=O)c2ccccc2)c2ccccc2)cc1	0	0	0	0	.
CC(C)c1nnc(N2C(=O)c3oc4ccccc4c(=O)c3C2c2ccco2)s1 (configuration not stated)	1	0	0	112*	110*
Cc1ccccc1NC(=O)C(C)OC(=O)CNS(=O)(=O)c1ccc(C#N)cc1 (configuration not stated)	0	0	-1	.	.
SMILES	UPR XBP1 act	UPR CHOP act	A1 inh	CHOP inh	CHOP inh conf
O=C(COc1cc(Cl)c(Cl)cc1Cl)Nc1cccc(O)c1	-3	3	-8	79*	.
Cc1cc(C)cc(OC2CCCCC2NS(=O)(=O)c2ccccc2)c1 (configuration not stated)	0	-1	1	99*	70*
O=C(NNc1ccc([N+](=O)[O-])cc1)c1ccccc1Cl	-1	0	0	-18	.
CCCOc1ccc(C(=O)NCC(c2ccco2)N(C)C)cc1OC (configuration not stated)	-2	2	1	-3	.
COc1ccc(C(=O)c2sc(NC(C)C)nc2N)cc1OC	1	-4	0	46	.
CCOc1cccc2sc(N(CCCN(C)C)C(=O)c3ccc(S(=O)(=O)N(C)c4ccccc4)cc3)nc12	2	5	0	17	.
FC(F)(F)c1cccc(NC(=S)NC(c2ccccc2)c2ccccc2)c1	.	.	0	103*	75*
CCCC(=O)NC(Nc1cc(C(F)(F)F)ccc1Cl)C(Cl)(Cl)Cl (configuration not stated)	2	0	-1	97*	50
O=c1c(Cl)c(N/N=C/c2ccc(Cl)cc2)cnn1-c1ccccc1	2	2	0	102*	59
COCc1nnc(NC(=O)CCN2C(=O)c3ccccc3C2=O)s1	1	-3	0	99*	10
Cc1csc(NC(=O)Cc2coc3cc(C)c(C(C)C)cc23)n1	-3	-1	0	99*	42
Cc1ccc2nc(NC(=O)c3ccc4ncsc4c3)sc2c1	0	3	-1	103*	-13
Clc1ccc(-n2ncc3c(NCc4ccc5c(c4)OCO5)ncnc32)cc1	-4	-1	0	104*	39
CCOc1ccc(-c2nnn(CC(=O)Nc3cc(OC)ccc3OC)n2)cc1OCC	3	0	1	39	.
CCCc1ccc(O)c(N=Cc2cc(Br)cc(OCC)c2O)c1	-2	0	0	97*	110*
Cc1ccccc1NC(=O)C(=Cc1ccc(C(=O)O)cc1)C(=O)Nc1ccccc1C	.	.	.	103*	-22
COc1ccc(NS(=O)(=O)c2ccc3oc(SCc4ccc(F)cc4)nc3c2)cc1	0	-1	0	96*	58
CCCOc1ccc(N2C(=O)CC(SC(=NC)Nc3ccc(F)cc3)C2=O)cc1 (configuration not stated)	0	-1	0	100*	100*
COc1ccc2[nH]c3c(=O)n(/N=C/[C@H]4C(C)C=C(C)CC4C)c(=O)[nH]c3c2c1 (some centres not stated)	1	2	?	109*	16
O=C(CCSCCc1ccccn1)Nc1ccc(Br)cn1	-1	-2	0	14	.
O=C(NCc1ccco1)c1cc2n(n1)C(C(F)(F)F)CC(c1ccc(F)cc1)N2 (configuration not stated)	-2	0	0	45	.
COc1ccc(/C=C(\C#N)C(=O)NCCc2ccccc2)cc1OCc1ccccc1	-2	0	1	-1	.
O=c1c2cc(Br)ccc2nc(-c2cccc(C(F)(F)F)c2)n1O	-1	0	0	99*	-14
CCCOc1ccc(Br)cc1/C=N/O	0	-1	0	32	.
COc1cc(/C=C/c2cccc[n+]2C)ccc1OCC(=O)Nc1ccccc1C	0	1	0	.	.
Cc1nn(CCC#N)c2nc(-c3ccccc3)cc(C(F)(F)F)c12	-1	0	0	106*	83*
